Results: paper PMC7181426 (Clinical Drug Investigation, 2020)
Several values for one entry are separate records, joined by “and”; a condition that tells them apart may be missing. Identical values can stand only once. Marks after values point to notes of the source that are not given here.

What was measured:
[1] = Single-dose pharmacokinetics; format: in vivo, human; conditions: for CL/F, Mean (SD) / Aelast%, Mean (SD) / Aelast, Mean (SD): fasted; for Aelast%, Mean (SD) / Aelast, Mean (SD): urine
Multiple-dose = format: in vivo, human; conditions: for AUC: AUC12, Mean (SD); for Cmax: Mean (SD); for Tmax: Median; for Ae12%, Mean (SD) / Ae12, Mean (SD): urine
STAT5 phosphorylation = experiment: Inhibition of STAT5 phosphorylation in IL-2-stimulated CD3-positive lymphocytes; format: in vivo, human; conditions: single doses 20–200 mg, Japanese and Caucasian
[2] = tested on: peripheral lymphocyte subsets; experiment: Peripheral lymphocyte subsets by flow cytometry, multiple-dose study; format: in vivo, human; conditions: 100 mg, 72 h after twice-daily dosing on day 7
[3] = Safety: treatment-emergent adverse events, single-dose study; format: in vivo, human
How it was run: (§1)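 Adverse events were monitored throughout the study in subjects randomized 3:1 to test compound or placebo. Single-dose subjects were discharged on day 3 and returned on day 7; twice-daily subjects were discharged on day 10 and returned on day 13. Events were coded by System Organ Class and preferred term (MedDRA 12.1). The investigator assessed relatedness and graded severity as mild, moderate or severe.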

[4] = Safety: treatment-emergent adverse events, multiple-dose study; format: in vivo, human; conditions: for Alanine aminotransferase increased / Any TEAE / Aspartate aminotransferase increased / Blood creatinine phosphokinase increased / Diarrhea / Feeling abnormal / Headache / Hot flush / Malaise / Neutrophil count decreased / Rash / White blood cell count increased: Japanese
How it was run: as §1

[5] = cited from earlier work
[6] = tested on: SULT2A1, nicotinamide N-methyltransferase; conditions: cited from earlier work
[7] = Caucasian, single oral dose 20 mg
[8] = Caucasian, single oral dose 60 mg
[9] = Caucasian, single oral dose 200 mg
[10] = Japanese, single oral dose 20 mg
[11] = Japanese, single oral dose 60 mg
[12] = Japanese, single oral dose 200 mg
[13] = male, human, plasma, oral, 10 mg, Japanese, 10 mg bid, Day 1
[14] = male, human, plasma, oral, 10 mg, Japanese, 10 mg bid, Day 7
[15] = male, human, plasma, oral, 30 mg, Japanese, 30 mg bid, Day 1
[16] = male, human, plasma, oral, 30 mg, Japanese, 30 mg bid, Day 7
[17] = male, human, plasma, oral, 100 mg, Japanese, 100 mg bid, Day 1
[18] = male, human, plasma, oral, 100 mg, Japanese, 100 mg bid, Day 7
[19] = Caucasian, single dose 20 mg (n = 6)
[20] = Caucasian, single dose 60 mg (n = 6)
[21] = Caucasian, single dose 200 mg (n = 6)
[22] = Japanese, single dose 20 mg (n = 6)
[23] = Japanese, single dose 60 mg (n = 6)
[24] = Japanese, single dose 200 mg (n = 6)
[25] = single- and multiple-dose studies

NC(=O)c1cnc2[nH]ccc2c1N[C@@H]1[C@@H]2CC3C[C@H]1C[C@@](O)(C3)C2 [peficitinib, Peficitinib]
CL/F, Mean (SD) [1, 7]: 108.5 (30.0) L/h
CL/F, Mean (SD) [1, 8]: 117.8 (23.6) L/h
CL/F, Mean (SD) [1, 9]: 133.1 (15.0) L/h
CL/F, Mean (SD) [1, 10]: 78.9 (13.5) L/h
CL/F, Mean (SD) [1, 11]: 79.8 (19.2) L/h
CL/F, Mean (SD) [1, 12]: 79.8 (8.2) L/h
Tmax ([1]; male, human, plasma, oral, median tmax, range, single-dose administration, both Japanese and Caucasian subjects): 1 to 2 h
geometric mean ratio for dose-normalized AUCinf, higher in Japanese versus Caucasian subjects ([1]; single doses 20, 60, 200 mg): 33.8–66.4%
geometric mean ratio for dose-normalized Cmax, higher in Japanese versus Caucasian subjects ([1]; single doses 20, 60, 200 mg): 45.7–98.8%
AUCinf higher in Japanese subjects compared with Caucasian subjects ([1]; single doses 20 to 200 mg): 49%
Cmax higher in Japanese subjects compared with Caucasian subjects ([1]; single doses 20 to 200 mg): 70%
Dose proportionality of Cmax and AUCinf ([1]; single doses, dose range of 20–200 mg): demonstrated
Aelast%, Mean (SD) [1, 7]: 14.2 %dose and 14.2 (3.6) %dose
Aelast, Mean (SD) [1, 7]: 2.9 (0.7) mg
Aelast%, Mean (SD) [1, 8]: 10.6 (3.6) %dose
Aelast, Mean (SD) [1, 8]: 6.4 (2.2) mg
Aelast%, Mean (SD) [1, 9]: 9.9 %dose and 9.9 (1.2) %dose
Aelast, Mean (SD) [1, 9]: 19.8 (2.4) mg
Aelast%, Mean (SD) [1, 10]: 16.8 %dose and 16.8 (4.1) %dose
Aelast, Mean (SD) [1, 10]: 3.4 (0.8) mg
Aelast%, Mean (SD) [1, 11]: 14.8 (2.8) %dose
Aelast, Mean (SD) [1, 11]: 8.9 (1.7) mg
Aelast%, Mean (SD) [1, 12]: 12.5 %dose and 12.5 (2.7) %dose
Aelast, Mean (SD) [1, 12]: 25.1 (5.4) mg
CL/F, Mean (SD) (Multiple-dose; Japanese, 10 mg bid, Day 1): 87.7 (23.6) L/h
CL/F, Mean (SD) (Multiple-dose; Japanese, 10 mg bid, Day 7): 71.0 (13.6) L/h
CL/F, Mean (SD) (Multiple-dose; Japanese, 30 mg bid, Day 1): 83.3 (14.6) L/h
CL/F, Mean (SD) (Multiple-dose; Japanese, 30 mg bid, Day 7): 69.6 (13.5) L/h
CL/F, Mean (SD) (Multiple-dose; Japanese, 100 mg bid, Day 1): 71.2 (8.7) L/h
CL/F, Mean (SD) (Multiple-dose; Japanese, 100 mg bid, Day 7): 55.7 (9.3) L/h
AUC12 on day 7 higher than AUC12 after the first dose (Multiple-dose; Japanese, 10–100 mg bid): 25–37%
Cmax on day 7 higher than Cmax after the first dose (Multiple-dose; Japanese, 10–100 mg bid): 13–28%
Steady-state plasma concentrations achieved by (Multiple-dose; Japanese, twice-daily dosing, visual prediction): ≤ 3 days
half-life at 7 day (Multiple-dose; male, human, plasma, oral): 360 to 444 min
half-life (Multiple-dose; male, human, plasma, oral, 10 mg): 360 min
AUC (Multiple-dose; [13]): 114 ng·h/mL
AUC (Multiple-dose; [14]): 145 ng·h/mL
Cmax (Multiple-dose; [13]): 28.5 ng/mL
Cmax (Multiple-dose; [14]): 36.4 ng/mL
Tmax (Multiple-dose; [13]): 1.5 h
Tmax (Multiple-dose; [14]): 2.5 h
half-life (Multiple-dose; male, human, plasma, oral, 30 mg): 366 min
AUC (Multiple-dose; [15]): 354 ng·h/mL
AUC (Multiple-dose; [16]): 444 ng·h/mL
Cmax (Multiple-dose; [15]): 93.5 ng/mL
Cmax (Multiple-dose; [16]): 106 ng/mL
Tmax (Multiple-dose; [15]): 2 h
Tmax (Multiple-dose; [16]): 2 h
half-life (Multiple-dose; male, human, plasma, oral, 100 mg): 444 min
AUC (Multiple-dose; [17]): 1340 ng·h/mL
AUC (Multiple-dose; [18]): 1830 ng·h/mL
Cmax (Multiple-dose; [17]): 383 ng/mL
Cmax (Multiple-dose; [18]): 483 ng/mL
Tmax (Multiple-dose; [17]): 2 h
Tmax (Multiple-dose; [18]): 2 h
Ae12%, Mean (SD) (Multiple-dose; Japanese, 10 mg bid, Day 1): 14.9 (4.4) %dose
Ae12, Mean (SD) (Multiple-dose; Japanese, 10 mg bid, Day 1): 1.5 (0.4) mg
Ae12%, Mean (SD) (Multiple-dose; Japanese, 10 mg bid, Day 7): 32.0 (3.4) %dose
Ae12, Mean (SD) (Multiple-dose; Japanese, 10 mg bid, Day 7): 3.2 (0.3) mg
Ae12%, Mean (SD) (Multiple-dose; Japanese, 30 mg bid, Day 1): 15.6 (4.0) %dose
Ae12, Mean (SD) (Multiple-dose; Japanese, 30 mg bid, Day 1): 4.7 (1.2) mg
Ae12%, Mean (SD) (Multiple-dose; Japanese, 30 mg bid, Day 7): 26.4 %dose and 26.4 (4.2) %dose
Ae12, Mean (SD) (Multiple-dose; Japanese, 30 mg bid, Day 7): 7.9 (1.3) mg
Ae12%, Mean (SD) (Multiple-dose; Japanese, 100 mg bid, Day 1): 19.2 (2.7) %dose
Ae12, Mean (SD) (Multiple-dose; Japanese, 100 mg bid, Day 1): 19.2 (2.7) mg
Ae12%, Mean (SD) (Multiple-dose; Japanese, 100 mg bid, Day 7): 37.7 %dose and 37.7 (9.8) %dose
Ae12, Mean (SD) (Multiple-dose; Japanese, 100 mg bid, Day 7): 37.7 (9.8) mg
Mean peak inhibition of STAT5 phosphorylation, dose dependence (STAT5 phosphorylation): increased with increasing single doses of peficitinib
largest change: decrease in the subset of CD3+, CD45RA+ and total naïve cells [2]: 7.50%
Any TEAE [3, 19]: 0 n (%)
Blood potassium increased [3, 19]: 0 n (%)
Diarrhea [3, 19]: 0 n (%)
White blood cell count increased [3, 19]: 0 n (%)
Any TEAE [3, 20]: 1 (16.7) n (%)
Blood potassium increased [3, 20]: 0 n (%)
Diarrhea [3, 20]: 1 (16.7)^b n (%)
White blood cell count increased [3, 20]: 0 n (%)
Any TEAE [3, 21]: 0 n (%)
Blood potassium increased [3, 21]: 0 n (%)
Diarrhea [3, 21]: 0 n (%)
White blood cell count increased [3, 21]: 0 n (%)
Any TEAE [3, 22]: 1 (16.7) n (%)
Blood potassium increased [3, 22]: 1 (16.7)^b n (%)
Diarrhea [3, 22]: 0 n (%)
White blood cell count increased [3, 22]: 0 n (%)
Any TEAE [3, 23]: 2 (33.3) n (%)
Blood potassium increased [3, 23]: 0 n (%)
Diarrhea [3, 23]: 0 n (%)
White blood cell count increased [3, 23]: 2 (33.3) n (%)
Any TEAE [3, 24]: 1 (16.7) n (%)
Blood potassium increased [3, 24]: 0 n (%)
Diarrhea [3, 24]: 0 n (%)
White blood cell count increased [3, 24]: 1 (16.7) n (%)
Alanine aminotransferase increased ([4]; 10 mg bid for 7 days (n = 6)): 1 (16.7)^b n (%)
Any TEAE ([4]; 10 mg bid for 7 days (n = 6)): 2 (33.3) n (%)
Aspartate aminotransferase increased ([4]; 10 mg bid for 7 days (n = 6)): 1 (16.7)^b n (%)
Blood creatinine phosphokinase increased ([4]; 10 mg bid for 7 days (n = 6)): 1 (16.7)^b n (%)
Diarrhea ([4]; 10 mg bid for 7 days (n = 6)): 0 n (%)
Feeling abnormal ([4]; 10 mg bid for 7 days (n = 6)): 1 (16.7)^b n (%)
Headache ([4]; 10 mg bid for 7 days (n = 6)): 1 (16.7)^b n (%)
Hot flush ([4]; 10 mg bid for 7 days (n = 6)): 1 (16.7)^b n (%)
Malaise ([4]; 10 mg bid for 7 days (n = 6)): 0 n (%)
Neutrophil count decreased ([4]; 10 mg bid for 7 days (n = 6)): 0 n (%)
Rash ([4]; 10 mg bid for 7 days (n = 6)): 0 n (%)
White blood cell count increased ([4]; 10 mg bid for 7 days (n = 6)): 1 (16.7)^b n (%)
Alanine aminotransferase increased ([4]; 30 mg bid for 7 days (n = 6)): 0 n (%)
Any TEAE ([4]; 30 mg bid for 7 days (n = 6)): 3 (50.0) n (%)
Aspartate aminotransferase increased ([4]; 30 mg bid for 7 days (n = 6)): 0 n (%)
Blood creatinine phosphokinase increased ([4]; 30 mg bid for 7 days (n = 6)): 0 n (%)
Diarrhea ([4]; 30 mg bid for 7 days (n = 6)): 1 (16.7)^b n (%)
Feeling abnormal ([4]; 30 mg bid for 7 days (n = 6)): 0 n (%)
Headache ([4]; 30 mg bid for 7 days (n = 6)): 0 n (%)
Hot flush ([4]; 30 mg bid for 7 days (n = 6)): 0 n (%)
Malaise ([4]; 30 mg bid for 7 days (n = 6)): 0 n (%)
Neutrophil count decreased ([4]; 30 mg bid for 7 days (n = 6)): 0 n (%)
Rash ([4]; 30 mg bid for 7 days (n = 6)): 1 (16.7)^b n (%)
White blood cell count increased ([4]; 30 mg bid for 7 days (n = 6)): 2 (33.3)^d n (%)
Alanine aminotransferase increased ([4]; 100 mg bid for 7 days (n = 6)): 1 (16.7)^b n (%)
Any TEAE ([4]; 100 mg bid for 7 days (n = 6)): 4 (66.7) n (%)
Aspartate aminotransferase increased ([4]; 100 mg bid for 7 days (n = 6)): 0 n (%)
Blood creatinine phosphokinase increased ([4]; 100 mg bid for 7 days (n = 6)): 0 n (%)
Diarrhea ([4]; 100 mg bid for 7 days (n = 6)): 0 n (%)
Feeling abnormal ([4]; 100 mg bid for 7 days (n = 6)): 0 n (%)
Headache ([4]; 100 mg bid for 7 days (n = 6)): 0 n (%)
Hot flush ([4]; 100 mg bid for 7 days (n = 6)): 0 n (%)
Malaise ([4]; 100 mg bid for 7 days (n = 6)): 0 n (%)
Neutrophil count decreased ([4]; 100 mg bid for 7 days (n = 6)): 3 n (%) and 3 (50.0)^b n (%)
Rash ([4]; 100 mg bid for 7 days (n = 6)): 0 n (%)
White blood cell count increased ([4]; 100 mg bid for 7 days (n = 6)): 0 n (%)
tolerability ([4]; doses up to 200 mg daily for 7 days, healthy Japanese subjects): well tolerated
serious TEAEs or TEAEs resulting in discontinuation [4, 25]: no serious TEAEs or TEAEs resulting in discontinuation
severity of TEAEs [4, 25]: mild
Neutrophil counts recovered by ([4]; three subjects receiving 100 mg twice daily): ≤ 8 days
median tmax ([5]; healthy, fasted, mainly Caucasian men, 3–30 mg ref 11): 1 h
attainment of steady-state plasma levels by ([5]; multiple twice-daily dosing (30–200 mg twice daily), USA ref 11): ≤ 3 days
cumulative amounts excreted unchanged in urine, range ([5]; primarily Caucasian population in the USA, single oral doses of 30–200 mg ref 11): 3.9 to 22.1 mg
metabolizing enzymes [6]: metabolized by the sulfotransferase (SULT) isoenzyme, SULT2A1, and the methyltransferase isoenzyme, nicotinamide N-methyltransferase
